Laboratory results published in ChEMBL document CHEMBL1156265, “Furo[2,3-b]pyridine-based cannabinoid-1 receptor inverse agonists: synthesis and biological evaluation. Part 1” (Bioorg Med Chem Lett, 2010).
Calls of active or inactive are those of the source. The calls are words filed in the database; no cut-off is given here.

Columns and labels:
[1] = Inhibition of rat GABAA receptor
In short: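 Rat GABA_A ligand-gated ion-channel binding, run within a 175-assay radioligand binding and enzymatic screening panel. IC50 estimated.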

[2] = Half life in rhesus monkey; format: ADME, organism-based, Macaca mulatta; details: in vivo
In short: (§1)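 PK in dog and rhesus macaque. Bioavailability, plasma clearance (mL/min/kg) and terminal half-life derived from plasma drug levels.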

[3] = Bioavailability in rat; format: ADME, organism-based; details: in vivo
[4] = target: T1, Cytochrome P450 1A2 (Homo sapiens, UniProt P05177); assay: Inhibition of CYP1A2; format: ADME
T1 sequence (P05177 whole entry): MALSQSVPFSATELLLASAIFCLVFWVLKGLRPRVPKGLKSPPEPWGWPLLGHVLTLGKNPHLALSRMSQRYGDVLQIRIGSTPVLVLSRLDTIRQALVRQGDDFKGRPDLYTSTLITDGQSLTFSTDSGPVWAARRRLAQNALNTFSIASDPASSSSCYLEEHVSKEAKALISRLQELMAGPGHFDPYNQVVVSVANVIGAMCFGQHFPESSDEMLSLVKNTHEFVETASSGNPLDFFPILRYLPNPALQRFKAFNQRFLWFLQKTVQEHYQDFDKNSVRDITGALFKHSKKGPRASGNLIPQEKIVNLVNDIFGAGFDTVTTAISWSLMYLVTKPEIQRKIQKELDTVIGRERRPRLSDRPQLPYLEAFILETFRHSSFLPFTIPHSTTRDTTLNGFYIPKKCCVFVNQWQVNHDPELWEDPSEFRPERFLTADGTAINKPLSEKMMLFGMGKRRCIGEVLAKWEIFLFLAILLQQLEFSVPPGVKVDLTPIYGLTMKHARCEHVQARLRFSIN
In short: (§2)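 Inhibition of cytochrome P450 isoforms CYP3A4, CYP2C9, CYP2D6, CYP2C19 and CYP1A2, reported as IC50 in µM.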

[5] = system: Mus musculus; assay: Suppression of food intake in Cnr1+/+ C57BL/6 mouse at 1 mg/kg, po measured for 18 hrs by overnight food intake study; format: functional
In short: (§3)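 The overnight food intake study used ad libitum fed male mice aged 14–16 weeks, Cnr1+/+ (n = 10) and Cnr1−/− (n = 7). Mice received a single oral dose of 1 mg/kg. Food intake and body weight change were measured over 18 h relative to vehicle-treated mice.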

[6] = Drug level in rat brain at 1 mg/kg, iv after 4 hrs; format: ADME, organism-based; parameters: dose 1 mg/kg, route intravenous; details: read-out: Drug uptake
[7] = system: Mus musculus; assay: Toxicity in CD1 mouse assessed as ataxia at 100 mg/kg, po; format: organism-based; parameters: dose 100 mg/kg, route oral; details: in vivo
[8] = system: Brain; assay: Drug level in CD1 mouse brain at 30 mg/kg, po; format: ADME, organism-based; parameters: dose 30 mg/kg, route oral; details: in vivo, read-out: Drug uptake
[9] = system: Canis familiaris; assay: Plasma concentration in anesthetized dog at up to 10 mg/kg, iv measured at the end of infusion; format: ADME, organism-based, Canis lupus familiaris; parameters: dose 10 mg/kg, route intravenous; details: in vivo
In short: (§4)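 Anesthetized dogs received a cumulative IV infusion of 1, 3 and 10 mg/kg, each dose infused over 30 min. Mean arterial pressure, heart rate and ECG intervals including QTc were compared with vehicle-treated animals. Plasma drug level was measured at the end of infusion.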

[10] = target: Voltage-gated inwardly rectifying potassium channel KCNH2 (Homo sapiens, UniProt Q12809); assay: Inhibition of human ERG potassium channel
Sequence of Voltage-gated inwardly rectifying potassium channel KCNH2 (Q12809 whole entry): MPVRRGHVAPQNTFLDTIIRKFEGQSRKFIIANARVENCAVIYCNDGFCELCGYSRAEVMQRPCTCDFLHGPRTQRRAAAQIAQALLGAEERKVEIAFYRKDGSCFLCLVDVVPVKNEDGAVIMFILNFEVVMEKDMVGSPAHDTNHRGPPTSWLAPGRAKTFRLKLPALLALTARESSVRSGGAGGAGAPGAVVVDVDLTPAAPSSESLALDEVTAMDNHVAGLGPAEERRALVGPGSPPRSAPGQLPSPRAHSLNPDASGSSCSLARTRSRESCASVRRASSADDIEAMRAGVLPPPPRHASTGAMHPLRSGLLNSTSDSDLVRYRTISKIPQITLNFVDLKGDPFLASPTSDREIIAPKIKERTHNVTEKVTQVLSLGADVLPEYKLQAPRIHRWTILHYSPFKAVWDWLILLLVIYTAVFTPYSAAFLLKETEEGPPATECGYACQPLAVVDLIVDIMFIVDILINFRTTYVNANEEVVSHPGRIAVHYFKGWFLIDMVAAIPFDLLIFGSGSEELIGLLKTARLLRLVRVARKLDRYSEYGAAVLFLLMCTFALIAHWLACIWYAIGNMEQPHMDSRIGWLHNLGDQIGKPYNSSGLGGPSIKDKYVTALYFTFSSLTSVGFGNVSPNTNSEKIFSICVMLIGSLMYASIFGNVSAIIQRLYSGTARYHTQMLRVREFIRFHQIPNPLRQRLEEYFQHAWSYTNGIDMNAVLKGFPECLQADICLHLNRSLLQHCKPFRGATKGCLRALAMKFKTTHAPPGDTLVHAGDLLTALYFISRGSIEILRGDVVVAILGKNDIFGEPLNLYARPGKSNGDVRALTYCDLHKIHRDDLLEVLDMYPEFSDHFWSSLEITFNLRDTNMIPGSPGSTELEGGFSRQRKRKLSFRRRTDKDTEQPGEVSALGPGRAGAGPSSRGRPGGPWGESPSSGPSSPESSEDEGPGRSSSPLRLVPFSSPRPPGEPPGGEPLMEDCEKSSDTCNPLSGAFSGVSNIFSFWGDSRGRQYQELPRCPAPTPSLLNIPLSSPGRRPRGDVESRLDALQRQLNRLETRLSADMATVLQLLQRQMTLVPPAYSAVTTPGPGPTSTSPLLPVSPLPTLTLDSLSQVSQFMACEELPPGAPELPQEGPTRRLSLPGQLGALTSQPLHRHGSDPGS

[11] = target: GABA-A receptor; alpha-1/beta-3/gamma-2 (Homo sapiens) (UniProt P14867+P18507+P28472); assay: Partial agonist activity at human alpha-1-beta-3-gamma-2 GABAA receptor expressed in […] cells at 3 uM; format: functional, cell-based
In short: (§5)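 Whole-cell electrophysiology in Ltk cells expressing human α1β3γ2 GABA_A receptors. EC50 determined, and maximal efficacy expressed relative to the maximum GABA response.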

[12] = Half life in rat; format: ADME, organism-based; details: in vivo
[13] = system: Rattus norvegicus; assay: Reduction of body weight in rat at 1 mg/kg, po relative to control; format: functional; parameters: scale not given: the % may be the effect or the level left
In short: (§6)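 Chronic study in diet-induced obese rats with daily oral dosing at 1 mg/kg (for some compounds 0.1 and 0.3 mg/kg as well). Body weight change and cumulative food intake suppression were measured relative to vehicle. The 14-day study ended 18 h after the day-14 dose; one study ended on day 13.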

[14] = target: Cytochrome P450 2D6 (Homo sapiens, UniProt P10635); assay: Inhibition of CYP2D6; format: ADME; in short: as §2
Sequence of Cytochrome P450 2D6 (P10635 whole entry): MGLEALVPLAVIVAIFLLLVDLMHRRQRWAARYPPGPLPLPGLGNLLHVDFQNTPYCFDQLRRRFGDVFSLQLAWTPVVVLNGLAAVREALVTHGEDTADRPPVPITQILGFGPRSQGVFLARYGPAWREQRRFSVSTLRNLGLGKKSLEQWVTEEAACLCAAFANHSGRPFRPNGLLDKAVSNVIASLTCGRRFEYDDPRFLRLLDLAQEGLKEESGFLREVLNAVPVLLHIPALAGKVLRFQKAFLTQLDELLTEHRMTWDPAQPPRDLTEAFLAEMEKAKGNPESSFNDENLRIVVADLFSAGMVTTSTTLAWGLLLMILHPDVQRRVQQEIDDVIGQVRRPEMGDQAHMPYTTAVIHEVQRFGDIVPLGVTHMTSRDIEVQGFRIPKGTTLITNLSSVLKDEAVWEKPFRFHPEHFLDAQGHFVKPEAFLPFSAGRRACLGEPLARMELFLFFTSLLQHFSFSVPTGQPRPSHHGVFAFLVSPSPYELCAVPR

[15] = system: Canis familiaris; assay: Toxicity in anesthetized dog assessed as change in ECG intervals up to 10 mg/kg, iv relative to control; format: organism-based, Canis lupus familiaris; parameters: dose 10 mg/kg, route intravenous; details: in vivo; in short: as §4
[16] = system: Brain; assay: Drug level in Sprague-Dawley rat brain at 30 mg/kg, po; format: ADME, organism-based; parameters: dose 30 mg/kg, route oral; details: in vivo, read-out: Drug uptake
In short: (§7)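 Male Sprague Dawley rats dosed orally at 30 mg/kg. Motor coordination assessed on rotarod, with plasma and brain drug levels measured.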

[17] = system: Brain; assay: Drug level in CD1 mouse brain at 100 mg/kg, po; format: ADME, organism-based; parameters: dose 100 mg/kg, route oral; details: in vivo, read-out: Drug uptake
[18] = system: Canis familiaris; assay: Toxicity in anesthetized dog assessed as change in heart rate up to 10 mg/kg, iv relative to control; format: organism-based, Canis lupus familiaris; parameters: dose 10 mg/kg, route intravenous; details: in vivo; in short: as §4
[19] = system: Rattus norvegicus; assay: Suppression of food intake in DIO rat at 1 mg/kg, po measured 18 hrs post dose on day 14 relative to control
[20] = system: Canis familiaris; assay: Toxicity in anesthetized dog assessed as change in mean arterial pressure up to 10 mg/kg, iv relative to control; format: organism-based, Canis lupus familiaris, Artery; parameters: dose 10 mg/kg, route intravenous; details: in vivo; in short: as §4
[21] = Bioavailability in rhesus monkey; format: ADME, organism-based, Macaca mulatta; details: in vivo; in short: as §1
[22] = system: Plasma; assay: Drug level in CD1 mouse plasma at 30 mg/kg, po; format: ADME, organism-based; parameters: dose 30 mg/kg, route oral; details: in vivo, read-out: Drug uptake
[23] = Plasma clearance in dog; format: ADME, organism-based, Canis lupus familiaris; in short: as §1
[24] = Metabolic stability in rat urine assessed as compound recovery at 1 mg/kg; format: ADME, organism-based; parameters: dose 1 mg/kg; details: read-out: Activity
In short: (§8)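 Radioactivity excreted in bile and urine measured as percent of dose.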

[25] = system: Rattus norvegicus; assay: Suppression of cumulative food intake in rat at 1 mg/kg, po relative to control; format: functional; in short: as §6
[26] = Metabolic stability in rat bile assessed as compound recovery at 1 mg/kg; format: ADME, organism-based; parameters: dose 1 mg/kg; details: read-out: Activity; in short: as §8
[27] = system: Rattus norvegicus; assay: Toxicity in Sprague-Dawley rat at 30 mg/kg, po by rotarod test; format: organism-based; parameters: dose 30 mg/kg, route oral; details: in vivo; in short: as §7
[28] = Ratio of drug level in brain to plasma in rat at 1 mg/kg, iv after 4 hrs; format: ADME, organism-based; parameters: dose 1 mg/kg, route intravenous
[29] = target: Cytochrome P450 3A4 (Homo sapiens, UniProt P08684); assay: Inhibition of CYP3A4; format: ADME; in short: as §2
Sequence of Cytochrome P450 3A4 (P08684 whole entry): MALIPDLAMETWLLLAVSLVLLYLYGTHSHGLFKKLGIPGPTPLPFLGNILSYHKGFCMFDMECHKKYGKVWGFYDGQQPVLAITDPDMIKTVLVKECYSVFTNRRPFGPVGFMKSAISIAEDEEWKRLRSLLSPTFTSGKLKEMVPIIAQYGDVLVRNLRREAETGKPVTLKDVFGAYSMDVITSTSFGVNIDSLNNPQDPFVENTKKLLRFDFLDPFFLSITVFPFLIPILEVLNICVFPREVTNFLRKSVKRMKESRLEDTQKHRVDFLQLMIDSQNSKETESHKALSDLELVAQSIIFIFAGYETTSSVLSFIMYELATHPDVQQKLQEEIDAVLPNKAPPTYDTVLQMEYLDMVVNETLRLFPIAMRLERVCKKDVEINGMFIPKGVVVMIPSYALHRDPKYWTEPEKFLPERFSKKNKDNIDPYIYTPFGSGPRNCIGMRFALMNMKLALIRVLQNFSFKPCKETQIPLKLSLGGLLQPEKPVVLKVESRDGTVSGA

[30] = system: Rattus norvegicus; assay: Reduction of body weight in DIO rat assessed as weight change at 1 mg/kg, po after 18 hrs; format: functional
In short: (§9)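 Acute study in diet-induced obese rats. A single oral dose was given and rats were monitored for 18 h. Food intake suppression and body weight change were measured relative to vehicle-treated controls.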

[31] = target: Cytochrome P450 2C9 (Homo sapiens, UniProt P11712); assay: Inhibition of CYP2C9; format: ADME; in short: as §2
Sequence of Cytochrome P450 2C9 (P11712 whole entry): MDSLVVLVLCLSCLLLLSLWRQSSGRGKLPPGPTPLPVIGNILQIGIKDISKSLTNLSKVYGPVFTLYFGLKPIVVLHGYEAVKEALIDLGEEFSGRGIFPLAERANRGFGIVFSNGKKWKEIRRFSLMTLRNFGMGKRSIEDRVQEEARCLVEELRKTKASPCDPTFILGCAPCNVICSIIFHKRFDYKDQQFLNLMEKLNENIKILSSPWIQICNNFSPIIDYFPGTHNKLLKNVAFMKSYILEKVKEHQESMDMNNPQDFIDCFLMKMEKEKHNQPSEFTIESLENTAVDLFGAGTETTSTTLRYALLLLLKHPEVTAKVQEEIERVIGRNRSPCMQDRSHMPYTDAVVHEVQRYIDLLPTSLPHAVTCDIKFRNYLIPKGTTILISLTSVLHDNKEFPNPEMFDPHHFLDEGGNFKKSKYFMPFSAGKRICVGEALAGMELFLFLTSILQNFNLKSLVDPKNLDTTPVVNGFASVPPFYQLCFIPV

[32] = system: Rattus norvegicus; assay: Reduction of body weight in DIO rat assessed as weight change at 1 mg/kg, po daily measured 18 hrs post dose on day 14; format: functional; in short: as §6
[33] = system: Rattus norvegicus; assay: Reduction of body weight in DIO rat assessed as weight change at 1 mg/kg, po after 2 weeks; format: functional, organism-based; parameters: dose 1 mg/kg
In short: (§10)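 DIO rats were dosed orally once daily for 2 weeks at 0.1, 0.3 or 1 mg/kg. Body weight change (g) was compared with vehicle, and the study ended 18 h after the day-14 dose.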

[34] = system: Mus musculus; assay: Reduction of body weight in Cnr1+/+ C57BL/6 mouse at 1 mg/kg, po measured for 18 hrs; format: functional; in short: as §3
[35] = system: Plasma; assay: Drug level in CD1 mouse plasma at 100 mg/kg, po; format: ADME, organism-based; parameters: dose 100 mg/kg, route oral; details: in vivo, read-out: Drug uptake
[36] = Bioavailability in dog; format: ADME, organism-based, Canis lupus familiaris; details: in vivo; in short: as §1
[37] = Plasma clearance in rhesus monkey; format: ADME, organism-based, Macaca mulatta; in short: as §1
[38] = system: Mus musculus; assay: Toxicity in CD1 mouse assessed as hyperactive response at 100 mg/kg, po; format: organism-based; parameters: dose 100 mg/kg, route oral; details: in vivo
[39] = Plasma clearance in rat; format: ADME, organism-based
[40] = system: Rattus norvegicus; assay: Reduction of body weight in DIO rat assessed as weight change at 0.1 mg/kg, po after 2 weeks; format: functional, organism-based; parameters: dose 0.1 mg/kg; in short: as §10
[41] = target: GABA-A receptor; agonist GABA site; assay: Partial agonist activity at human alpha-1-beta-3-gamma-2 GABAA receptor expressed in […] cells; format: functional, cell-based; in short: as §5
[42] = target: Cytochrome P450 2C19 (Homo sapiens, UniProt P33261); assay: Inhibition of CYP2C19; format: ADME; in short: as §2
Sequence of Cytochrome P450 2C19 (P33261 whole entry): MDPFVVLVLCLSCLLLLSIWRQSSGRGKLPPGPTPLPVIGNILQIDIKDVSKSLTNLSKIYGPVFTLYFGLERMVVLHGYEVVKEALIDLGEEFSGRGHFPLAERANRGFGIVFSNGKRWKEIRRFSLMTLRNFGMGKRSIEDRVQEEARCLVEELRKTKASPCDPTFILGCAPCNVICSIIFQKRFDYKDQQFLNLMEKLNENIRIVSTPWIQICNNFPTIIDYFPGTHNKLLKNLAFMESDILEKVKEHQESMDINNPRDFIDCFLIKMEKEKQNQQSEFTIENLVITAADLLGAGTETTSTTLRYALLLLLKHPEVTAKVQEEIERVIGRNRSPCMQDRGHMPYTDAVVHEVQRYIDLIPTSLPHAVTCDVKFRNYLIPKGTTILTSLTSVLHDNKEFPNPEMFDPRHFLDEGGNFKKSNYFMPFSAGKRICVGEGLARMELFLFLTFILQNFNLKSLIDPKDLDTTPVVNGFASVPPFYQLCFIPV

[43] = system: Plasma; assay: Drug level in Sprague-Dawley rat plasma at 30 mg/kg, po; format: ADME, organism-based; parameters: dose 30 mg/kg, route oral; details: in vivo, read-out: Drug uptake; in short: as §7
[44] = Drug level in rat plasma at 1 mg/kg, iv after 4 hrs; format: ADME, organism-based; parameters: dose 1 mg/kg, route intravenous; details: read-out: Drug uptake
[45] = Half life in dog; format: ADME, organism-based, Canis lupus familiaris; details: in vivo; in short: as §1
[46] = system: Rattus norvegicus; assay: Reduction of body weight in DIO rat assessed as weight change at 0.3 mg/kg, po after 2 weeks; format: functional, organism-based; parameters: dose 0.3 mg/kg; in short: as §10
[47] = system: Rattus norvegicus; assay: Suppression of food intake in DIO rat at 1 mg/kg, po relative to control; format: functional; in short: as §9
[48] = system: Rattus norvegicus; assay: Suppression of cumulative food intake in rat at 1 mg/kg, po after 13 days relative to control; format: functional; in short: as §6
[49] = system: Rattus norvegicus; assay: Reduction of body weight in DIO rat assessed as weight change at 1 mg/kg, po daily measured 18 hrs post dose on day 13; format: functional; parameters: scale not given: the % may be the effect or the level left; in short: as §6
[50] = system: Rattus norvegicus; assay: Reduction of body weight in rat at 1 mg/kg, po after 13 days relative to control; format: functional; parameters: scale not given: the % may be the effect or the level left; in short: as §6

CC(C)(O)C(=O)c1oc2nc(-c3ccccc3Cl)c(-c3ccc(Cl)cc3)cc2c1NC(=O)CO
IC50 [1]: 1.8 µM
half-life [2]: 17 h
bioavailability [3]: 64%
IC50 [4]: > 100 µM
Activity [5]: 53%
concentration at 4 h [6]: 94 nM
Activity [7]: Toxic
concentration [8]: 2300 nM
concentration [9]: 50000 nM
IC50 [10]: 6.6 µM
Efficacy [11]: 18%
half-life [12]: 7.5 h
Activity [13]: 4.3%
IC50 [14]: 73 µM
Activity [15]: Non-toxic
concentration [16]: 500 nM
concentration [17]: 6500 nM
Activity [18]: Non-toxic
Activity [19]: 24%
Activity [20]: Non-toxic
bioavailability [21]: 50%
concentration [22]: 7000 nM
clearance [23]: 33 mL/min/kg
dose excreted [24]: 5%
Activity [25]: 24%
dose excreted [26]: 87%
Activity [27]: Non-toxic
Kp at 4 h [28]: 0.64
IC50 [29]: 98 µM
Activity [30]: -7 g
IC50 [31]: 17 µM
Activity [32]: -2 g
Activity [33]: Active
Activity [34]: -0.79 g
concentration [35]: 24000 nM
bioavailability [36]: 9%
clearance [37]: 2.1 mL/min/kg
Activity [38]: Toxic
clearance [39]: 8.6 mL/min/kg
Activity [40]: inactive
EC50 [41]: 0.7 µM
IC50 [42]: 43 µM
concentration [43]: 500 nM
concentration at 4 h [44]: 147 nM
half-life [45]: 1.8 h
Activity [46]: Active
Activity [47]: 47%

C[C@H](NC(=O)C(C)(C)Oc1ccc(C(F)(F)F)cn1)[C@@H](Cc1ccc(Cl)cc1)c1cccc(C#N)c1 [TARANABANT]
Activity [48]: 21%
Activity [49]: 6%
Activity [50]: 6%
